Results: publication PMC9119696 (Nature chemical biology, 2021)

Key:
[1] = test system: Pin1 Cys113; assay: CITe-Id chemoproteomic cysteine profiling; assay type: cell-based; details: PATU-8988T cells, 100, 500, 1,000 nM, 5 h
Procedure, shortened: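 Live PATU-8988T cells exposed to test compound at 100, 500 or 1,000 nM for 5 h, then lysed. Lysates co-incubated with the desthiobiotin-tagged probe (2 µM) for 18 h. Probe-labelled cysteines were identified and quantified proteome-wide for dose-dependent competition.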

[2] = Mouse pharmacokinetic profiling; assay type: in vivo; details: oral 10 mg kg^–1, three mice
[3] = test system: PATU-8988T cells; assay: Apoptosis analysis; assay type: cell-based
Procedure, shortened: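 PATU-8988T cells treated in triplicate for 6 days with DMSO (0.1%), test compound (1.0 or 2.5 µM) or a non-covalent analogue (2.5 µM), with medium replaced on day 3. Staurosporine (1 µM, 4 h) served as positive control. Cleaved caspase 3 and Pin1 assessed by Western blot. AnnexinV-FITC/7-AAD FACS scored live, early and late apoptotic cells; mean with SD, n=3.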

[4] = test system: Pin1; assay: Live cell competition pulldown; assay type: cell-based
Procedure, shortened: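 2.5 million cells per 10-cm plate, dosed next day with DMSO or test compound (5 h, or as indicated). Cells washed in cold PBS, scraped and lysed in HEPES pH 7.4/NP-40 buffer with TCEP. Lysate (500 µg) incubated with desthiobiotin probe (1 µM, 1 h, 4 °C), then streptavidin agarose (1.5 h, 4 °C). Pin1 pulldown detected by immunoblot.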

[5] = Acute toxicity model in mice; assay type: in vivo; details: daily 10, 20 or 40 mg kg^–1 IP for 2 weeks
Procedure, shortened: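 Mice, 3 per arm, 14 days: vehicle; 10 mg kg-1 once daily; 20 mg kg-1 every other day; 40 mg kg-1 once daily; 40 mg kg-1 every other day. Given by IP injection in 5% N-methylpyrrolidone, 5% solutol, 20% DMSO. Adverse effects and weight recorded; postmortem examination.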

[6] = test system: Th-MYCN mice tumors; assay: Th-MYCN murine neuroblastoma model; assay type: in vivo
Procedure, shortened: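 Tumours in TH-MYCN mice monitored weekly by palpation; mice with 4–5 mm tumours were enrolled. Groups received test compound at 40 mg kg-1 by oral gavage once or twice daily, or vehicle (5% NMP, 5% kolliphor, 20% DMSO) once daily. The twice-daily arm was capped at 56 doses. Tumour volume measured by 1 Tesla MRI under isoflurane with core temperature held at 37 °C. Two-tailed Student's t test.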

[7] = test system: Kuramochi; assay: 2D growth over time viability; assay type: cell-based; details: up to 8 days
Procedure, shortened: (§1)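 Cells seeded at 500 per well (PATU-8988T: 100 per well) and dosed with test compound or DMSO the next day. Kept at 37 °C, 5% CO2, with medium and compound renewed every 48 h. One plate per time point (days 0, 2, 4, 6, 8); the day 0 plate was read before dosing. Viability measured by CellTiter-Glo luminescence.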

[8] = test system: PATU-8988T Pin1 KO cells; assay: 2D growth over time viability; assay type: cell-based; details: 1 μM, up to 8 days
Procedure, shortened: as §1

[9] = test system: Mino B cells; assay: RNA-seq differential expression; assay type: cell-based, human; details: 1 μM, 6 h
Procedure, shortened: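 Mino cells grown in RPMI 1640 with 15% FBS and 1% penicillin/streptomycin at 37 °C, 5% CO2 in a humidified incubator.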

[10] = test system: WT PATU-8988T cells; assay: 2D growth over time viability; assay type: cell-based; details: 1 μM, 6 and 8 days
Procedure, shortened: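 PATU-8988T cells plated at 100 per well (other lines 500), with one plate per time point (days 0, 2, 4, 6, 8). Treated the day after plating with DMSO or compound and held at 37 °C, 5% CO2. Medium plus fresh compound replaced every 48 h. CellTiter-Glo luminescence read; day 0 read before treatment. Values divided by mean day 0 reading; n = 3 biological replicates.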

[11] = test system: Tg(dβh:MYCN;dβh:EGFP) zebrafish; assay: Zebrafish MYCN neuroblastoma initiation model; assay type: in vivo; details: 25–100 μM in water
Procedure, shortened: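 Three-day-old embryos placed five per well and exposed to DMSO or test compound in egg water. Live fish imaged for bright-field and EGFP fluorescence under identical conditions. EGFP-positive tissue area quantified from the images.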

[12] = target: GST-Pin1 (Homo sapiens, UniProt Q13526); assay: Chymotrypsin-coupled PPIase activity assay; assay type: biochemical; details: read-out: apparent Ki (PPIase assay); measured at 12 h
Procedure, shortened: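 GST-Pin1 (50 nM) preincubated with test compound for 12 h at 4 °C in 35 mM HEPES pH 7.8, 0.2 mM DTT, 0.1 mg ml-1 BSA. Chymotrypsin (final 6 mg ml-1) was added just before starting, followed by Suc-Ala-pSer-Pro-Phe-pNA substrate.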

[13] = test system: 275 human cancer cell lines; assay: PRISM cancer cell viability screening; assay type: cell-based; details: 5-day treatment, 275 cell lines
Procedure, shortened: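 Pooled, 24-nucleotide-barcoded cancer cell lines (275 in total) exposed to test compound for 5 days. Eight-point curve in fourfold dilutions from a top concentration of 20 µM.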

[14] = test system: IMR90 lung fibroblast; assay: IMR90 lung fibroblast viability; assay type: cell-based; details: IMR90 lung fibroblasts
[15] = test system: radioresistant HeLa cells; assay: Radiosensitization AlamarBlue viability assay; assay type: cell-based; details: 7.5 Gy IR
Procedure, shortened: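 HeLa cells seeded at 200 per well. Treated with compound 16 h later, then given 7.5 Gy X-ray 1 h after treatment. AlamarBlue (10% final) added 3 days post-irradiation. Absorbance read at 570 nm, 600 nm reference, 4 days post-irradiation. Background taken from cell-free wells; % survival set against DMSO-treated, nonirradiated controls.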

[16] = Hepatic microsome stability; assay type: in vitro ADME, mouse; details: 1 μM, 1 mg ml^−1 microsomes, NADPH
Procedure, shortened: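 Test compound (1 µM) incubated with hepatic microsomes (1 mg ml-1) in 100 mM KPi, pH 7.4. Reaction started by adding 1 mM NADPH.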

[17] = test system: IRAK1 Thr209 phosphorylation; assay: IRAK1 Thr209 phosphorylation immunoblot; assay type: cell-based; details: HeLa, 24 h post-IR

GST-Pin1, sequence (Q13526 whole entry): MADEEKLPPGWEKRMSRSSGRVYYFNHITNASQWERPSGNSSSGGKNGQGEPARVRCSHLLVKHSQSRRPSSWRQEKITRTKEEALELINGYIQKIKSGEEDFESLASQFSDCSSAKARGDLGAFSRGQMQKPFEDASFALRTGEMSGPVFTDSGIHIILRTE

CC(C)(C)CN(C(=O)CCl)C1CCS(=O)(=O)C1 (stereo not drawn) [Sulfopin]
cysteines with dose-dependent competition (of 162 labeled by Sulfopin-DTB) [1]: only Pin1 Cys113
oral bioavailability (F%) [2]: 30%
Cmax ([2]; read-out: average cmax (peak concentration)): 11.5 µM
Pin1 protein levels ([3]; 5 or 6 days, 1 μM, 2.5 μM, Western blot): Pin1 levels were not changed
induction of apoptosis ([3]; treatments of up to 6 days, 1 and 2.5 μM): does not induce apoptosis
time to complete Pin1 engagement ([4]; 1-μM treatment, PATU-8988T cells): ≤ 4 h
concentration fully engaging Pin1 ([4]; HCT116 cells, 5 h): 0.5 µM
concentration of maximal Pin1 engagement ([4]; PATU-8988T and HCT116 cells, 5 h): 0.5 to 1 µM
concentration fully engaging Pin1 ([4]; PATU-8988T cells, 5 h): 1 µM
Pin1 engagement after 72 h ([4]; PATU-8988T or HCT116 cells, 72 h): > 50%
adverse effects, weight loss [5]: No adverse effects or weight loss were recorded
average increase in survival ([6]; 40 mg kg^−1 BID oral gavage): 28 days
mice with actual reduction in tumor size (MRI) ([6]; 40 mg kg^−1 BID, 7-day treatment, n = 6): five out of six
average increase in survival ([6]; 40 mg kg^−1 QD oral gavage): 10 days
antiproliferative effect (growth over time) [7]: only slight effects
effect on cellular viability [8]: no significant effect on viability
number of genes significantly downregulated [9]: 206
effect on cellular viability [10]: significant effect on cellular viability after 6 and 8 days
neuroblastoma-initiating hyperplasia [11]: significantly suppressed
toxicity in zebrafish embryos [11]: no evidence of toxicity was observed
Ki [12]: 211 nM
antiproliferative activity (PRISM) [13]: limited to no antiproliferative activity
number of cell lines with EC50 <3 μM [13]: nine
no toxicity up to (IMR90 viability) [14]: > 25 µM
resensitization to irradiation [15]: significantly resensitized them to irradiation in a dose-dependent manner
half-life in mouse hepatic microsomes [16]: 41 min
concentration decreasing IRAK1 Thr209 phosphorylation [17]: ≤ 100 nM
